Active and inactive are the calls of the source. The rule behind the calls is not given here.
How the values were obtained:
[1] = tested on: T47D; assay: Cytotoxicity against human T47D cells harboring PI3Kalpha H1047R mutant assessed as reduction in cell viability incubated for 72 hrs by CellTiter-Glo 2.0 luminescent cell viability assay; type: functional, cell-based
[2] = Metabolic stability in pooled human hepatocytes assessed as intrinsic clearance; type: ADME, Liver, Hepatocyte; settings: read-out: CLH
[3] = tested on: SK-BR-3; assay: Cytotoxicity against human SK-BR-3 cells harboring wildtype PI3Kalpha assessed as reduction in cell viability incubated for 72 hrs by CellTiter-Glo 2.0 luminescent cell viability assay; type: functional, cell-based; settings: SK-BR-3, 72 h
[4] = Selectivity ratio of IC50 for cytotoxicity against human SK-BR-3 cells harboring wild type PI3Kalpha to IC50 for cytotoxicity against human T47D cells harboring PI3Kalpha H1047R mutant; type: functional
[5] = In vivo inhibition of AKT phosphorylation in NOD.CB17-Prkdcscid/NCrCr mouse xenografted with ER-/HER+ human HCC1954 cells harboring PI3Kalpha H1047R mutant at 120 mg/kg, ip administered as single dose and measured after 8 hrs by immunoblotting analysis relative to control; type: functional
How it was run: (§1)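 HCC1954 tumor-bearing mice received a single IP dose of 60 or 120 mg/kg. Tumor pAKT modulation was measured at 1 h and 8 h post dose, relative to control.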

[6] = tested on: HCC1954; assay: Antitumor activity against ER-/HER2+ human HCC1954 cells harboring endogenous PI3Kalpha H1047R mutant xenografted in NOD.CB17-Prkdcscid/NCrCr mouse assessed as tumor growth inhibition at 100 mg/kg, ip administered once a day for 14 days relative to control; type: functional; settings: HCC1954, 336 h, time 14 day, read-out: TGI
How it was run: (§2)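 HCC1954 xenograft mice (ER-/HER2+ breast line, endogenous PI3Kα H1047R) were dosed IP for 14 days, at 100 mg/kg qd or 80 mg/kg b.i.d. Read-out was tumor growth inhibition or regression (%).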

[7] = Half-life in CD-1 mouse at 3 mg/kg, iv measured upto 24 hrs; type: ADME, organism-based; settings: in vivo
[8] = Volume of distribution at steady state in Beagle dog at 10 mg/kg, po or 2 mg/kg, iv measured upto 24 hrs; type: ADME, organism-based, Canis lupus familiaris; settings: in vivo
[9] = Drug uptake in NOD.CB17-Prkdcscid/NCrCr mouse xenografted with ER-/HER+ human HCC1954 cells harboring PI3Kalpha H1047R mutant at 60 to 120 mg/kg, ip administered as single dose and measured upto 8 hrs; type: ADME, organism-based; settings: in vivo, dose 60-120 mg/kg
[10] = In vivo inhibition of AKT phosphorylation in NOD.CB17-Prkdcscid/NCrCr mouse xenografted with ER-/HER+ human HCC1954 cells harboring PI3Kalpha H1047R mutant at 60 mg/kg, ip administered as single dose and measured after 8 hrs by immunoblotting analysis relative to control; type: functional; how it was run: as §1
[11] = Half-life in Beagle dog at 2 mg/kg, iv measured upto 24 hrs; type: ADME, organism-based, Canis lupus familiaris; settings: in vivo
[12] = Oral bioavailability in Beagle dog at 10 mg/kg measured upto 24 hrs; type: ADME, organism-based, Canis lupus familiaris; settings: in vivo
[13] = tested on: HCC1954; assay: Antitumor activity against ER-/HER2+ human HCC1954 cells harboring endogenous PI3Kalpha H1047R mutant xenografted in NOD.CB17-Prkdcscid/NCrCr mouse assessed as tumor regression at 80 mg/kg, ip administered twice daily for 14 days relative to control; type: functional; settings: time 14 day; how it was run: as §2
[14] = Volume of distribution at steady state in Sprague-Dawley rat at 100 mg/kg, po or 3 mg/kg, iv measured upto 24 hrs; type: ADME, organism-based; settings: in vivo
[15] = Volume of distribution at steady state in CD-1 mouse at 100 mg/kg, po or 3 mg/kg, iv measured upto 24 hrs; type: ADME, organism-based; settings: in vivo
[16] = target: T1, Phosphatidylinositol 4,5-bisphosphate 3-kinase catalytic subunit alpha isoform (Homo sapiens, UniProt P42336, H1047R); assay: Inhibition of PI3Kalpha H1047R mutant (unknown origin) using PI(4,5)P2:PS as substrate incubated in presence of ATP by ADP-Glo assay
[17] = Oral bioavailability in CD-1 mouse at 100 mg/kg measured upto 24 hrs; type: ADME, organism-based; settings: in vivo
[18] = Oral bioavailability in Sprague-Dawley rat at 100 mg/kg measured upto 24 hrs; type: ADME, organism-based; settings: in vivo
[19] = tested on: Mus musculus; assay: In vivo inhibition of AKT phosphorylation in NOD.CB17-Prkdcscid/NCrCr mouse xenografted with ER-/HER+ human HCC1954 cells harboring PI3Kalpha H1047R mutant at 100 to 300 mg/kg, po measured upto 8 hrs by immunoblotting analysis; type: functional, organism-based; settings: dose 100-300 mg/kg
[20] = Half-life in Sprague-Dawley rat at 3 mg/kg, iv measured upto 24 hrs; type: ADME, organism-based; settings: in vivo
[21] = species: Homo sapiens; assay: Selectivity ratio of IC50 for inhibition of recombinant N-terminal 6-His tagged full length human wildtype PI3Kalpha to IC50 for inhibition of recombinant N-terminal 6-His tagged full length human PI3Kalpha H1047R mutant
[22] = target: T1, Phosphatidylinositol 4,5-bisphosphate 3-kinase catalytic subunit alpha isoform; assay: Inhibition of recombinant N-terminal 6-His tagged full length human PI3Kalpha H1047R mutant using PIP2diC8 and PIP2:PS as substrate incubated for 1 hrs in presence of ATP by fluorescence based plate reader analysis
[23] = target: T1, Phosphatidylinositol 4,5-bisphosphate 3-kinase catalytic subunit alpha isoform

T1 sequence (P42336 whole entry H1047R, canonical isoform): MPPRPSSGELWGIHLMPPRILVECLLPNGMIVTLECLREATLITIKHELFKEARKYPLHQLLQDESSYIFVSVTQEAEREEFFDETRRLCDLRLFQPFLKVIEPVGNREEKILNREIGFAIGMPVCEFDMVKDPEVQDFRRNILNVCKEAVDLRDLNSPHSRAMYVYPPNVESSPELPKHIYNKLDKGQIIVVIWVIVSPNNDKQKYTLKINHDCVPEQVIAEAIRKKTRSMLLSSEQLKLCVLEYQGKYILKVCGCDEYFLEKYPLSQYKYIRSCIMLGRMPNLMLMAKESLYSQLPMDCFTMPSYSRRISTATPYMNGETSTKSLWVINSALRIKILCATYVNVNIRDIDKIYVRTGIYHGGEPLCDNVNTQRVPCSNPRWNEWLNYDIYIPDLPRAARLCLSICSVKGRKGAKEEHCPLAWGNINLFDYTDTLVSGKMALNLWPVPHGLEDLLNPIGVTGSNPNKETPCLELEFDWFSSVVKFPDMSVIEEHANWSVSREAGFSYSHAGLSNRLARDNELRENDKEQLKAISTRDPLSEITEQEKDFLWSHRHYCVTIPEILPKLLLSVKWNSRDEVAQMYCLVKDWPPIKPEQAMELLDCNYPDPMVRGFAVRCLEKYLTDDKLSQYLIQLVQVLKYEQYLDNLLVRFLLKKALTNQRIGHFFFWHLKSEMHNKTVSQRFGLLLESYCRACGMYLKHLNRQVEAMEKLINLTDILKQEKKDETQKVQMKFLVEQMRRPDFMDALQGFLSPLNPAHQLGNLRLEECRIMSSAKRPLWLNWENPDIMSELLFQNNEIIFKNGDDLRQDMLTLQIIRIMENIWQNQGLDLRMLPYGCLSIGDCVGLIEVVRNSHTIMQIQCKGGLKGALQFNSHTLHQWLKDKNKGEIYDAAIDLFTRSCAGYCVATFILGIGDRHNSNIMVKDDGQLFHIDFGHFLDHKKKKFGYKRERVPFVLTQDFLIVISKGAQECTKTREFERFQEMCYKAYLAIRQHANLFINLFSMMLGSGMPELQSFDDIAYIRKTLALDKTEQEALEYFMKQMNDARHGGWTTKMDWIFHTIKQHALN

| Compound | CLint scaled [2] [mL/min/kg] | IC50 [1] [nM] | IC50 [3] [nM] | further results |
| --- | --- | --- | --- | --- |
| Cc1cc([C@@H](C)Nc2cscc2C(=O)O)c2nc(N3CCC(F)(F)CC3)c(C#N)c(=O)n2c1 |  | 183 |  |  |
| Cc1cc([C@@H](C)Nc2ccccc2C(=O)O)c2oc(N3CCC(C)(C)CC3)c(C)c(=O)c2c1 |  | 160 | 9080 | Ratio IC50 [4]: 57 |
| Cc1cc([C@@H](C)Nc2ccc(Cl)nc2C(=O)O)c2nc(N3CCC(F)(F)CC3)c(C#N)c(=O)n2c1 |  | 304 |  |  |
| Cc1cc([C@@H](C)Nc2ccc(Cl)cc2C(=O)O)c2nc(N3CCC(F)(F)CC3)c(C#N)c(=O)n2c1 |  | 627 |  |  |
| Cc1cc([C@@H](C)Nc2ccccc2C(=O)O)c2oc(N3CCCCC3)cc(=O)c2c1 |  |  |  | Ratio IC50 [21]: 13.5; IC50 [22]: < 500 nM |
| Cc1cc([C@@H](C)Nc2ccccc2C(=O)O)c2nc(N3CC4(C3)CC(F)(F)C4)c(C#N)c(=O)n2c1 | 118 | > 10000 | > 10000 |  |
| Cc1cc([C@@H](C)Nc2nccnc2C(=O)O)c2nc(N3CCC(F)(F)CC3)c(C#N)c(=O)n2c1 |  | 3720 |  |  |
| Cc1cc(C(C)Nc2ccccc2C(=O)O)c2nc(N3CCCCC3)ncc2c1 (centres undefined) |  | > 10000 | > 10000 |  |
| Cc1cc([C@@H](C)Nc2cccc(F)c2C(=O)O)c2nc(N3CCC(F)(F)CC3)c(C#N)c(=O)n2c1 |  | 566 |  |  |
| Cc1cc([C@@H](C)Nc2ccccc2C(=O)O)c2nc(N3CC4CC(C3)C4(F)F)c(C#N)c(=O)n2c1 | 39 | 71 | > 10000 |  |
| Cc1ccccc1C1NC(=O)c2cc(NC3COC3)cc(NC(=O)c3csc4ccccc34)c21 (centres undefined) |  |  |  | IC50 [23]: ≤ 100 nM |
| Cc1cc([C@@H](C)Nc2ccccc2C(=O)O)c2nc(C3CCC(F)(F)CC3)c(C#N)c(=O)n2c1 | 12 | 246 | > 10000 |  |
| Cc1cc(C(C)Nc2ccccc2C(=O)O)c2nc(N3CCC(C)(C)CC3)n(C)c(=O)c2c1 (centres undefined) |  | 6240 | > 10000 | Ratio IC50 [4]: 2 |

The next lines start with results.

| CLint scaled [2] [mL/min/kg] | Compound | IC50 [1] [nM] | IC50 [3] [nM] | further results |
| --- | --- | --- | --- | --- |
| 78 | Cc1cc([C@@H](C)Nc2ccccc2C(=O)O)c2nc(N3CCCC3)c(C#N)c(=O)n2c1 | 135 | > 10000 |  |
| 29 | Cc1cc([C@@H](C)Nc2ccccc2C(=O)O)c2nc(N3CCC(F)(F)CC3)c(C#N)c(=O)n2c1 | 48 | 8970 | inhibition in vivo at 120 mg/kg [5]: 81%; inhibition in vivo at 100 mg/kg [6]: 88%; t1/2 [7]: 2 h; Vdss [8]: 1.5 L/kg; Drug uptake [9]: Active; inhibition in vivo at 60 mg/kg [10]: 42%; t1/2 [11]: 0.7 h; F [12]: 7%; Activity [13]: -34%; Vdss [14]: 4.8 L/kg; Vdss [15]: 13.6 L/kg; IC50 [16]: 73 nM; F [17]: 48%; F [18]: 57%; inhibition [19]: inactive; t1/2 [20]: 3.5 h |
| 79 | Cc1cc([C@@H](C)Nc2ccccc2C(=O)O)c2nc(N3CCCCC3)c(C#N)c(=O)n2c1 | 86 | 9940 |  |
| 340 | Cc1cc([C@@H](C)Nc2ccccc2C(=O)O)c2nc(N3CCCCC3)c(C)c(=O)n2c1 | 120 | > 10000 | Ratio IC50 [4]: 83 |
| 24 | Cc1cc([C@@H](C)Nc2ccccc2C(=O)O)c2nc(N3CC(F)(F)C3)c(C#N)c(=O)n2c1 | 56 | > 10000 |  |
| 862 | Cc1cc([C@@H](C)Nc2ccccc2C(=O)O)c2nc(N3CCCCC3)c(F)c(=O)n2c1 |  |  |  |
| 181 | Cc1cc([C@@H](C)Nc2ccccc2C(=O)O)c2nc(N3CCCCC3)cc(=O)n2c1 | 1110 | > 10000 | Ratio IC50 [4]: 9; IC50 [16]: 411 nM |
| 76 | Cc1cc([C@@H](C)Nc2ccccc2C(=O)O)c2nc(N3CCC(C)(C)CC3)c(C#N)c(=O)n2c1 | 151 | > 10000 |  |
| 5 | Cc1cc([C@@H](C)Nc2ccccc2C(=O)O)c2nc(N3CCS(=O)(=O)CC3)c(C#N)c(=O)n2c1 | > 10000 | > 10000 |  |

Source: ChEMBL document CHEMBL5385938 (J Med Chem, 2024)
